# Measurements taken from ChEMBL document CHEMBL1129647, “Targeting delavirdine/atevirdine resistant HIV-1: identification of (alkylamino)piperidine-containing bis(heteroaryl)piperazines as broad spectrum HIV-1 reverse transcriptase inhibitors” (J Med Chem, 1996).
# Assays:
# [1] = Clearance at an iv dose of 12 mg/Kg and po dose of 23 mg/Kg; type: ADME, organism-based; details: rat, in vivo
# How it was run: (§1)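 Male Sprague-Dawley rats, fasted, dosed iv and po in a crossover design with a 1 week washout between treatments (N = 3). Compound was given as a solution in propylene glycol/water (80/20, v/v) acidified with a molar excess of methanesulfonic acid. Values are the iv clearance and the absolute oral bioavailability.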
# [2] = Bioavailability at an iv dose of 12 mg/Kg and po dose of 23 mg/Kg; type: ADME, organism-based; details: rat, in vivo, read-out: Bioavailabiility; how it was run: as §1
# [3] = biological target: T1, Human immunodeficiency virus type 1 reverse transcriptase (Human immunodeficiency virus 1, UniProt Q72547)
# [4] = tested on: Human immunodeficiency virus 1; test: Concentration required to inhibit P24 production by 90% against L-697661 of HIV-1 IIIB (Y181C); type: functional
# [5] = Clearance at an iv dose of 15 mg/Kg and po dose of 30 mg/Kg; type: ADME, organism-based; details: in vivo; how it was run: as §1
# [6] = tested on: Human immunodeficiency virus 1; test: Concentration required to inhibit P24 production by 90% against U-90,152 of HIV-1 MF (P236L); type: functional
# [7] = biological target: T2, Human immunodeficiency virus type 1 reverse transcriptase (Human immunodeficiency virus 1, UniProt Q72547, P236L)
# [8] = Bioavailability (dose 15 mg/kg i.v. and 30 mg/kg p.o.); type: ADME, organism-based; details: in vivo, po; how it was run: as §1
# [9] = biological target: T3, Human immunodeficiency virus type 1 reverse transcriptase (Human immunodeficiency virus 1, UniProt Q72547, Y181C)
# [10] = tested on: Human immunodeficiency virus 1; test: Concentration required to inhibit P24 production by 90% against U-90,152 of HIV-1 IIIB (L100I, M230L); type: functional
# [11] = Bioavailability at an iv dose of 15 mg/Kg and po dose of 29.1 mg/Kg; type: ADME, organism-based; details: in vivo, read-out: Bioavailabiility; how it was run: as §1
# [12] = biological target: T2, Human immunodeficiency virus type 1 reverse transcriptase; test: Compound was tested for inhibition of HIV-1 P236L reverse transcriptase using poly(rA)300:oligo(dT)10 as substrate
# [13] = biological target: T1, Human immunodeficiency virus type 1 reverse transcriptase; test: Compound was tested for inhibition of HIV-1 WT reverse transcriptase using poly(rA)300:oligo(dT)10 as substrate
# [14] = biological target: T2, Human immunodeficiency virus type 1 reverse transcriptase; test: Compound was tested for inhibition of HIV-1 P236L reverse transcriptase using dTTP as substrate
# [15] = tested on: Human immunodeficiency virus 1; test: In vitro inhibition of recombinant HIV-1 IIIB mutant Y181C; type: functional, organism-based
# [16] = tested on: Human immunodeficiency virus 1; test: In vitro inhibition of recombinant HIV-1 IIIB mutant P236L; type: functional, organism-based
# [17] = biological target: T3, Human immunodeficiency virus type 1 reverse transcriptase; test: Compound was tested for inhibition of HIV-1 Y181C cell line using poly(rA)300:oligo(dT)10 as substrate
# How it was run: (§2)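 Kinetic inhibition study on homodimeric recombinant HIV-1 RTs (WT, P236L, Y181C), varying dTTP or poly(rA):(dT)10 template:primer. Base assay: 28 °C, 10 min, pH 8.3 Tris-HCl, 10 mM MgCl2, 60 mM NaCl, 2 mM DTT, 0.05% NP-40, [3H]TTP incorporation. TCA-precipitated product collected on glass fibre filters and counted. Ki values derived.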
# [18] = biological target: T3, Human immunodeficiency virus type 1 reverse transcriptase; test: Compound was tested for inhibition of HIV-1 Y181C reverse transcriptase using dTTP as substrate
# [19] = tested on: Human immunodeficiency virus 1; test: In vitro inhibition of recombinant HIV-1 IIIB mutant WT; type: functional, organism-based
# [20] = biological target: T1, Human immunodeficiency virus type 1 reverse transcriptase; test: Compound was tested for inhibition of HIV-1 WT reverse transcriptase using dTTP as substrate
# [21] = Bioavailability at an iv dose of 15 mg/Kg and po dose of 30.2 mg/Kg; type: ADME, organism-based; details: rat, in vivo, read-out: Bioavailabiility; how it was run: as §1
# [22] = Clearance at an iv dose of 15 mg/Kg and po dose of 30.2 mg/Kg; type: ADME, organism-based; details: rat, in vivo; how it was run: as §1
# [23] = Clearance at an iv dose of 15.6 mg/Kg and po dose of 31.2 mg/Kg; type: ADME, organism-based; details: rat, in vivo; how it was run: as §1
# [24] = Bioavailability at an iv dose of 15.6 mg/Kg and po dose of 31.2 mg/Kg; type: ADME, organism-based; details: rat, in vivo, read-out: Bioavailabiility; how it was run: as §1
# [25] = Bioavailability at an iv dose of 15.7 mg/Kg and po dose of 31.4 mg/Kg; type: ADME, organism-based; details: rat, in vivo, read-out: Bioavailabiility; how it was run: as §1
# [26] = Clearance at an iv dose of 15.7 mg/Kg and po dose of 31.4 mg/Kg; type: ADME, organism-based; details: rat, in vivo; how it was run: as §1
# [27] = tested on: Human immunodeficiency virus 1; test: Concentration required to inhibit P24 production by 90% against U-90,152 of HIV-1 MF(P236L); type: functional
# [28] = tested on: Human immunodeficiency virus 1; test: Concentration required to inhibit P24 production by 90% against L-697,661 of HIV-1IIIB(Y181c); type: functional
# [29] = Bioavailability at an iv dose of 15 mg/Kg and po dose of 60 mg/Kg; type: ADME, organism-based; details: in vivo, read-out: Bioavailabiility; how it was run: as §1
# [30] = biological target: T1, Human immunodeficiency virus type 1 reverse transcriptase; test: Compound was tested for inhibition of HIV-1 181C cell line using poly(rA)300:oligo(dT)10 as substrate; how it was run: as §2
# [31] = Bioavailability at an iv dose of 15 mg/Kg and po dose of 120 mg/Kg; type: ADME, organism-based; details: in vivo, read-out: Bioavailabiility; how it was run: as §1
# [32] = Clearance at an iv dose of 15 mg/Kg and po dose of 60 mg/Kg; type: ADME, organism-based; details: in vivo; how it was run: as §1
# [33] = Clearance at an iv dose of 15 mg/Kg and po dose of 240 mg/Kg; type: ADME, organism-based; details: in vivo; how it was run: as §1
# [34] = Clearance at an iv dose of 15 mg/Kg and po dose of 120 mg/Kg; type: ADME, organism-based; details: in vivo; how it was run: as §1
Structure (SMILES),IC50 [3] [µM],IC90 [4] [µM],clearance ([5]; rat) [L/h/kg],IC90 [6] [µM],IC50 [7] [µM],bioavailability ([8]; rat) [%],IC50 [9] [µM],IC90 [10] [µM],also measured
CCNc1cccnc1N1CCN(C(=O)c2cc3cc(OC)ccc3[nH]2)CC1.CS(=O)(=O)O [ATEVIRDINE SULPHATE],,,,,,,,,clearance [1]: 0.78 L/h/kg; bioavailability [2]: 75%
CCN(c1ncccc1NC(C)C)C1CCN(C(=O)c2cc3cc(NC(=O)N4CCN(C)CC4)ccc3[nH]2)CC1,0.14,0.05,3,0.24,0.18,21.3,0.41,0.11,
CCN(c1ncccc1NC(C)C)C1CCN(C(=O)c2cc3cc(NS(=O)(=O)N4CCN(C)CC4)ccc3[nH]2)CC1,0.38,0.17,5.34,0.3,0.57,8,0.77,,
CN(c1nc(F)ccc1NC(C)(C)C)C1CCN(C(=O)c2cc3cc(NS(C)(=O)=O)ccc3[nH]2)CC1,0.53,0.44,,2.6,1.9,,0.72,1.6,
CCNc1cccnc1N(CC)C1CCN(C(=O)c2cc3cc(NS(C)(=O)=O)ccc3[nH]2)CC1,0.46,0.18,4,0.31,0.54,2.8,0.88,0.08,
CN(c1ncccc1NC(C)(C)C)C1CCN(C(=O)c2cc3cc(NS(C)(=O)=O)ccc3[nH]2)CC1,,0.22,,5.4,,,,0.83,bioavailability [11]: 44%
CCN(c1nc(F)ccc1NC(C)(C)C)C1CCN(C(=O)c2cc3cc(NC(=O)N4CCN(C)CC4)ccc3[nH]2)CC1,,0.13,,0.16,,,,0.14,Ki [12]: 1.74 µM; Ki [13]: 1.64 µM; Ki [14]: 2.02 µM; IC50 [15]: 0.79 µM; clearance [5]: 0.96 L/h/kg; IC50 [16]: 0.43 µM; bioavailability ([8]; eutheria): 42%; Ki [17]: 3.03 µM; Ki [18]: 2.55 µM; IC50 [19]: 0.21 µM; Ki [20]: 1.26 µM
CCCN(c1ncccc1NC(C)(C)C)C1CCN(C(=O)c2cc3cc(NS(C)(=O)=O)ccc3[nH]2)CC1,0.48,0.03,,0.32,1.45,,2.48,0.11,
CCN(c1nc(F)ccc1NC(C)C)C1CCN(C(=O)c2cc3cc(NS(C)(=O)=O)ccc3[nH]2)CC1,0.46,0.14,,0.3,0.54,,0.88,0.11,
CC(C)Nc1cccnc1N(C)C1CCN(C(=O)c2cc3cc(NS(C)(=O)=O)ccc3[nH]2)CC1,,1,,,,,,,bioavailability [21]: 4.3%; clearance [22]: 2.64 L/h/kg
CC(C)Nc1ccnnc1N(C)C1CCN(C(=O)c2cc3cc(NS(C)(=O)=O)ccc3[nH]2)CC1,0.74,,,,4.56,,1.31,,clearance [23]: 2.4 L/h/kg; bioavailability [24]: 0%
CCN(c1ncccc1NC(C)(C)C)C1CCN(C(=O)c2cc3cc(NS(=O)(=O)N4CCN(C)CC4)ccc3[nH]2)CC1,0.79,< 0.03,4.42,0.34,1.25,32,1.83,0.14,
CCc1cc(NCc2nc3c(Cl)ccc(Cl)c3o2)c(O)nc1C [L-697661],0.8,> 10,,0.43,0.11,,> 60,4,
CC(C)Nc1cccnc1N(C1CC1)C1CCN(C(=O)c2cc3cc(NS(C)(=O)=O)ccc3[nH]2)CC1,0.23,,,,0.7,,0.94,,bioavailability [25]: 1.6%; clearance [26]: 1.36 L/h/kg
CCN(c1nc(F)ccc1NC(C)(C)C)C1CCN(C(=O)c2cc3cc(NS(C)(=O)=O)ccc3[nH]2)CC1,0.73,< 0.03,1.62,0.22,1.05,17.1,1.06,0.12,
CCN(c1nc(Cl)ccc1NC(C)(C)C)C1CCN(C(=O)c2cc3cc(NS(C)(=O)=O)ccc3[nH]2)CC1,1.02,,,,1.52,,3,,IC90 [27]: 0.24 µM; IC90 [28]: > 0.3 µM
CCN(c1ncccc1NC(C)(C)C)C1CCN(C(=O)c2cc3cc(NS(C)(=O)=O)ccc3[nH]2)CC1,,0.03,,0.19,,,,0.08,Ki [12]: 1.6 µM; Ki [13]: 1.38 µM; Ki [14]: 1.11 µM; bioavailability [29]: 42%; IC50 [15]: 0.66 µM; clearance [5]: 3 L/h/kg; IC50 [16]: 0.46 µM; Ki [30]: 3.09 µM; bioavailability ([8]; eutheria): 14%; bioavailability [31]: 124%; clearance [32]: 3 L/h/kg; Ki [18]: 1.92 µM; IC50 [19]: 0.32 µM; Ki [20]: 1.03 µM; clearance [33]: 3 L/h/kg; clearance [34]: 3 L/h/kg
CCN(c1nc(F)ccc1NC(C)(C)C)C1CCN(C(=O)c2cc3cc(NS(=O)(=O)N4CCN(C)CC4)ccc3[nH]2)CC1,0.83,0.15,3.66,0.29,1.09,54,2.07,0.29,
CCN(c1ncccc1NC(C)(C)C)C1CCN(C(=O)c2cc3cc(NC(=O)N4CCN(C)CC4)ccc3[nH]2)CC1,0.22,0.05,3.66,0.16,0.37,35.1,0.61,0.16,
